# High-throughput results: PubChem, The Scripps Research Institute Molecular Screening Center
# HTRA1 inh: HTRA1 serine protease inhibitors, primary screen, biochemical, fluorescence polarization, HTS. AID 504803, 2011. 340,000 tested, 0.5% active. Q92743. inhibition, % at 5.96 µM. recombinant HTRA1, FP-rhodamine activity-based probe; in the data active means inhibition above about 36%;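 further: 0% = enzyme with DMSO and 100% = wells lacking enzyme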
# Target sequence (Q92743 whole entry, looked up): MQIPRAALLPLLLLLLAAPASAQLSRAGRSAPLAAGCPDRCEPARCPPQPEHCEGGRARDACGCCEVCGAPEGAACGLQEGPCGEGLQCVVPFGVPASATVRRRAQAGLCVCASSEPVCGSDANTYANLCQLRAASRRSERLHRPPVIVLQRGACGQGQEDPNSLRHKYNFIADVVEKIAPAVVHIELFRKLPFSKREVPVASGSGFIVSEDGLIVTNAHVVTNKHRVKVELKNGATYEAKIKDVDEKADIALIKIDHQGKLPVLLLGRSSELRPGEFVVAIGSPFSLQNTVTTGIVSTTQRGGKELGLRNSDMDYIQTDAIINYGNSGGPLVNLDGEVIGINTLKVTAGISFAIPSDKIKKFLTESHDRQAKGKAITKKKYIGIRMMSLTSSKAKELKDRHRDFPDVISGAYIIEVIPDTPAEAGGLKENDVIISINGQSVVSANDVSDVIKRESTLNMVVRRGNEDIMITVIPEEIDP
# mABHD4 FP: ABHD4 inhibitors, primary screen, biochemical, fluorescence polarization, mouse; 370,000 tested, 0.54% active; purified mABHD4, FP-Rh probe fluorescence polarization; (Lyso)-N-acylphosphatidylethanolamine lipase (Mus musculus), Q8VD66; inhibition, % at 8.92 µM;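 active means inhibition exceeding the mean over every tested compound plus 3 SD, cut at about 30% in these data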;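 further: 0% = plate median of compound wells and 100% = S159A mutant with DMSO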
#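 Assay system: wild-type mouse ABHD4 protein; compound: single nominal dose of 8.92 µM, 0.89% DMSO final; schedule: 45 min + 60 min at 25 °C; measured by: FP readout, ex 525 nm / em 598 nm; evaluation: % inhibition of FP-Rh probe binding versus controls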
# TCR CD3 inh: inhibitors of human TCR-CD3 interaction, primary screen, biochemical, fluorescence, TAMRA-labeled TCR probe; AID 651800, 2012; T-cell receptor (TCR); 360,000 tested, 0.37% active; inhibition, % at 9.4 µM; in the data active means inhibition above about 19%;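 further: recombinant mutant TCR 2C K166C tagged with TAMRA read by polarization; 0% = receptor in buffer alone and 100% = receptor with positive control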
# PRMT1 FP inh: PRMT1 methyltransferase inhibitors, primary screen, biochemical, fluorescence polarization; Protein arginine N-methyltransferase 1 (Homo sapiens), Q99873; recombinant PRMT1, activity-based probe fluorescence polarization; AID 652257, 2013; 370,000 tested, 1.3% active; inhibition, % at 2.79 µM;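 active means inhibition above about 21% made by adding two undisclosed values, limit read from the data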
# SIAE primary: human SIAE inhibitors, primary screen, biochemical, fluorescence polarization, FP-Rh probe, 1536-well HTS; Sialate O-acetylesterase (Homo sapiens), Q9HAT2; SIAE FP-Rh probe binding; inhibition, % at 9.66 µM; 370,000 tested, 0.69% active;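 active means inhibition above a cutoff: mean of compounds within the control limits plus 3 SD of those, cut at about 17% in these data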;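 further: 0% = plate median of compound wells and 100% = probe without SIAE protein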
# HTRA1 conf: HTRA1 protease inhibitors, retest, confirmation, biochemical, fluorescence polarization. 1,600 tested, 66% active. AID 540248, 2011. recombinant HTRA1, FP-rhodamine activity-based probe. shares compounds with HTRA1 inh. inhibition, % at 5.96 µM;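 active means mean inhibition over three repeats above a set limit taken from the earlier primary screen, cut at about 37% in these data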;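 further: 0% = HTRA1 with DMSO and 100% = wells lacking HTRA1; inhibitors block probe binding so polarization drops and inhibition rises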
# * marks the source's active call; other numbers are inactive results; nt = no result given. Hits are enriched below; roughly 2.7% of the tested compounds scored in any of these assays.
SMILES,HTRA1 inh,mABHD4 FP,TCR CD3 inh,PRMT1 FP inh,SIAE primary,HTRA1 conf
CCOC(=O)c1c(C)[nH]c(C(=O)N/N=C\c2ccccc2O)c1C,-4,-6,1,-1,15,nt
Cc1ccc(NC(=S)NNc2ncc(C(F)(F)F)cc2Cl)cc1,38*,8,-2,4,1,36
CCOC(=O)C1Nc2ccc(OC(F)(F)F)cc2C2C=CCC12 (centres undefined),58*,11,-1,13,6,55*
Cc1c(N=O)c(-c2ccccc2)n(O)[n+]1[O-],-3,7,5,2,5,nt
COC(=O)C1=C(N)Oc2cc(C)n(CC3CCCO3)c(=O)c2C1c1ccccc1OC (centres undefined),5,0,3,1,6,nt
NC(N)=NS(=O)(=O)c1ccc(NC(=S)NC(=O)/C=C/c2ccco2)cc1,0,14,3,9,-7,nt
Cc1cc(NC(=O)CSc2nc(Cc3ccccc3)c(C)[nH]2)no1,-4,-3,2,0,7,nt
CCC(=O)NC(C)c1cc(Cl)c2cccnc2c1O (centres undefined),48*,-1,4,-2,8,82*
Cc1c(Cc2ccccc2)c(=O)oc2cc(O)cc(O)c12,-15,-22,2,0,5,nt
CC(C)c1ccc(NC(=O)O[C@H]2CC[C@@]34CCCN3C(=O)CCC[C@H]4[C@H]2C)cc1,nt,-1,nt,-3,-5,nt
Oc1ccc2ccccc2c1C1Nc2cccc3cccc(c23)N1,52*,nt,nt,nt,nt,23
CN1OC[C@@H]2CN(CC3CCCCC3)[C@H](c3ccc(-c4ccc(C#N)cc4)cc3)C[C@@H]21,nt,-4,-4,-8,-7,nt
Cc1ccc(-n2c(SCC(N)=O)nnc2-c2cccnc2)c(C)c1,5,5,9,2,4,nt
COC(=O)C1=NN(C(=O)c2cccc(Br)c2)C(O)(c2ccc(Cl)cc2)C1 (centres undefined),66*,9,4,0,3,65*
CCc1ccc(C(C(=O)NC2CCCCC2)N(C(=O)c2csnn2)C2CC2)cc1 (centres undefined),-3,3,8,-2,-1,nt
O=C(CSc1ncnc2c1nnn2Cc1ccccc1F)NCC1CCCO1 (centres undefined),-8,0,5,0,-5,nt
Cc1cc(N(CCO)CCO)ccc1C(c1ccc(N(CCO)CCO)cc1C)c1ccccc1Cl,41*,16,6,7,10,30
COc1cc(CNc2ccc(N3CCCC3)cc2)ccc1OCc1ccccc1F,40*,nt,nt,nt,nt,18
COC(=O)[C@@]12CCCCC=C1N(CCc1ccc(Cl)cc1)C(=O)[C@H]2CC(=O)NCCCCc1ccccc1,nt,-13,nt,1,-17,nt
CC(OC(=O)/C=C/c1ccco1)C(=O)NC1CCCCC1C (centres undefined),8,0,10,1,2,nt
CN(C)c1ccc(N=Cc2cccn2C)cc1,42*,35*,14,10,15,7
COc1cc(/C=C(\C#N)C(=O)c2ccc(O)c(O)c2)cc(I)c1O,41*,-6,23*,29*,-10,30
O=C(CSc1nc2nn(-c3ccccc3)c(=O)c-2c2n1CCCCC2)c1ccc(O)c(O)c1,74*,nt,nt,nt,nt,97*
Cc1ccc(S(=O)(=O)N2CCN(C(=O)C3CCCO3)CC2)cc1 (centres undefined),1,-8,2,-3,-8,nt
O=C(N/N=C/c1sc(N2CCOCC2)nc1-c1ccccc1)c1cccc(S(=O)(=O)N2CCOCC2)c1,45*,-6,-3,2,-3,119*
O=C(N/N=C1/CCSC1)c1cc(Br)ccc1O,45*,11,17,1,10,21
COC(=O)/C(=C\c1c[nH]c2ccccc12)NC(C)=O,-3,1,6,-2,-2,nt
Nc1ncnc(Oc2cccc3cccnc23)c1[N+](=O)[O-],40*,-7,-5,8,-3,34
CCC1CCc2c(c3ccccc3[nH]c2=O)O1 (centres undefined),-6,-3,4,0,0,nt
